# Compound activity (PubChem)
# Only some compounds are listed: those with a hit (about 2.6% of all), similar ones and a draw of the others.
# INS-1E GSIS act – primary screen for activators of insulin secretion dependent on glucose, INS-1E cells, GLuc reporter luminescence | INS-1E GLuc reporter insulin secretion, 2-3 h | activation, % at 16.6 µM | hit rate 0.61% among 370,000;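 active = lowest replicate activation of at least 40%, so every replicate reaches that level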;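 note: 0% = median of neutral control wells and 100% = median of IBMX positive control wells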
# RAD52 inh – inhibitors of human RAD52 DNA annealing | P43351 | inhibition, % at 18.7 µM | recombinant RAD52 DNA annealing, FRET fluorescence | hit rate 0.46% among 360,000;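 active = every replicate showing at least 50% inhibition; inconclusive = mean inhibition at least 50% but not in every replicate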
# E-sel inducer – E-selectin induction on HUVECs; activation, % at 7.58 µM; HUVEC E-selectin immunofluorescence imaging; normalized: neutral wells 0, TNF-alpha wells 100; AID 686992; hit rate 0.37% among 260,000; P16581;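 active = mean E-selectin-positive cell signal at least 10% of the positive control, reached in at least 60% of replicates, without over 20% cell loss; inconclusive = no rule given, readout overlaps actives, possibly toxicity-flagged; inactive = the rest, including those meeting only one limit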
#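 material = human umbilical vein endothelial cells (HUVEC), E-selectin induction | quantity = 3,000 cells/well | medium = EGM-2 growth medium on 0.1% gelatin-coated wells | technique = immunofluorescence imaging | read-out basis = % PE-positive cells | control set = TNF-alpha positive control, DMSO neutral control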
# MLL AF4-AF9 inh – inhibitors of human MLL-AF4/AF9 interaction; P42568; AlphaScreen, biotin-AF4 peptide binding to FLAG-AF9; inhibition, % at 10 µM; hit rate 0.47% among 350,000; AID 651704;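 active = every replicate reaching a set inhibition limit, whatever the replicate mean, cut at about 25% in these data; inconclusive = mean inhibition reaches that limit but some replicates miss it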;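 note: 0% = plate neutral control median and 100% = total signal loss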
# Ecoli rRNA inh – inhibitors of bacterial rRNA selective over humanized ribosomes. E. coli WT GFP vs humanized-ribosome RFP mutants, fluorescence, 24 h; hits give low values; DMSO median 0, no signal -100. GFP signal change (wild-type ribosome), % (test concentration not listed). hit rate 1.6% among 350,000;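 active = significant combined selectivity score with lowered wild-type GFP, culture density cut under 30%, mutant RFP and density less affected; inactive = any of these conditions unmet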
# RAD54 inh – inhibitors of human RAD54 branch migration; RAD54 Holliday junction branch migration, FAM/BHQ fluorescence; hit rate 0.14% among 360,000; inhibition, % at 10.4 µM; AID 602329;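 active = mean normalized replicate activity at least 40 and at least half of replicates scoring 40 or more; inconclusive = only one of the two criteria met; inactive = mean below 40 and under half of replicates reaching 40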;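 note: 0% = median of neutral control wells and 100% = median of positive control wells; inhibitors cause a drop in the FAM fluorescence signal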
# Target sequence (Q92698 whole entry, looked up): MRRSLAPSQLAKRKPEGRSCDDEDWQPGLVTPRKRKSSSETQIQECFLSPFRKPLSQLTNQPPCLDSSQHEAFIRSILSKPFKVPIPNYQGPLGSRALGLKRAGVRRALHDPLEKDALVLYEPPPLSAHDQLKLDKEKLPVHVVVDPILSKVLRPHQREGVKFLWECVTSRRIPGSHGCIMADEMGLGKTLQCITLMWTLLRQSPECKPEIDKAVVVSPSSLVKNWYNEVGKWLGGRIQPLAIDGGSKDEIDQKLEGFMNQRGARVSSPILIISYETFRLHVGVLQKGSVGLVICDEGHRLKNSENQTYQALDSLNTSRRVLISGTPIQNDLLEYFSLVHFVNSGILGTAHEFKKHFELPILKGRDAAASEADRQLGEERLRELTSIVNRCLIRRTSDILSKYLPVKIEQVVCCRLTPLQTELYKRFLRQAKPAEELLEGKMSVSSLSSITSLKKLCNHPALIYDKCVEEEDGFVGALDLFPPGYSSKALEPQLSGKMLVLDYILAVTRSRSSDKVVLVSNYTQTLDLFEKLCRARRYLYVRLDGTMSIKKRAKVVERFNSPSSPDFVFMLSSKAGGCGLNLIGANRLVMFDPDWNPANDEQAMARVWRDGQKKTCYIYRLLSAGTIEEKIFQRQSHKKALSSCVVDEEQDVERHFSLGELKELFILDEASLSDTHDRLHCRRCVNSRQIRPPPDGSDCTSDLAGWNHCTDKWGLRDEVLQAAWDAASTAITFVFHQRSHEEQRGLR
# RAD52 DNA ctr – binds DNA, flagging false RAD52 inhibitor hits. shares compounds with RAD52 inh. Salmon sperm DNA/acridine orange FP displacement, DNA binding. AC50, µM. hit rate 8% among 1,000;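 active = fitted half-maximal concentration for signal loss at or below twice the highest dose tested, in every separate run, actives reach about 64 µM in these data; inconclusive = runs disagree, or flat partial signal loss, or poor fit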
# AID977621 – wild-type E. coli growth inhibition versus H69 humanized strain – H69 mutant RFP, wild-type GFP, cherry-pick, dose response; shares compounds with Ecoli rRNA inh; fluorescence, 24 h; activity change, negative = inhibition at 50 µM; 1,900 tested, under 10 active;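 active = Wild-type ribosome reporter drop at least double the humanized mutant ribosome reporter drop, growth loss under a set limit; inconclusive = no clear call, values can overlap the other calls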;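 note: wild-type GFP and H69 mutant RFP strains grown together 50/50 in each well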
# AID977628 – E. coli growth inhibition, wild-type GFP versus h24 humanized RFP strain, dose response, h24 mutant RFP vs wild-type GFP, cherry-pick | shares compounds with Ecoli rRNA inh | E. coli WT GFP strain growth, fluorescence, 24 h | activity change, negative = inhibition at 50 µM | 1,900 tested, under 10 active;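 active = compound lowering the normal-ribosome reporter at least twice as much as the humanized-ribosome reporter, growth loss under a set limit; inconclusive = no clear call, values can overlap the other calls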;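 note: wild-type GFP and h24 humanized RFP strains co-cultured 1 to 1 per well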
# An asterisk follows results filed as active; i = inactive; u = inconclusive; x = not tested or not shown.
SMILES,INS-1E GSIS act,RAD52 inh,E-sel inducer,MLL AF4-AF9 inh,Ecoli rRNA inh,RAD54 inh,AID977621,AID977628,others
CSc1ccc(CN2CCN(Cc3ccccc3Cl)CC2)cc1,-11.0,-9.9,x,9.5,-22.5*,x,x,u,
CC12C=CC(=O)C=C1CCC1C2C(=O)CC2(C)C(=O)CCC12 (stereo not drawn),0.0,-9.1,-0.1,-3.3,-1.7,3.2,x,x,
O=C(c1sc2ccccc2c1Cl)N1CCC2(CC1)OCCO2,0.9,-17.5,x,-2.7,-19.6*,2.0,-0.9,-9.7,
COc1ccc(CC2=NCCc3cc(OC)c(OC)cc32)cc1OC,8.2,57.0*,-0.1,-1.5,x,42.0,x,x,RAD52 DNA ctr=i
CCOC(=O)C1(CCOc2ccccc2)CCN(C2Cc3ccccc3C2)CC1,-18.2,-0.8,x,-0.3,-20.5,x,x,x,
CC(C)NC(=O)N1C[C@@H]2C(c3ccccc3)[C@H](C1)N2CC1CC1 (stereo partly drawn),11.0,x,x,x,0.3,x,x,x,
O=C(Cc1ccccc1)N1C[C@H]2[C@@H](c3ccccc31)[C@H](CO)N2Cc1ccccc1,-6.3,8.3,-0.2,1.9,-1.5,2.0,x,x,
NC(N)=N/N=C/c1ccc(N(c2ccccc2)c2ccccc2)cc1,320.8*,88.7*,1.4,-27.7,-57.6,-0.2,x,x,RAD52 DNA ctr=i
NC1(C(=O)O)CCCc2ccc(N(CCCl)CCCl)cc21 (stereo not drawn),x,61.3*,-0.1,10.3,-0.4,2.8,x,x,RAD52 DNA ctr=i
Cc1cccc(OP(=O)(Nc2ccc(F)cc2)Oc2cccc(C)c2)c1,-14.5,10.8,4.2,-0.7,-33.2,x,x,x,
Clc1ccccc1CNC1CN2CCC1CC2 (stereo not drawn),13.7,x,x,x,x,x,x,x,
CCOC(=O)C12C(=O)OCC1C2c1ccccc1 (stereo not drawn),9.9,-5.2,0.2,-2.2,-4.1*,x,2.98,1.3,
Cc1ccc(OC(=O)N(C)C[C@@H]2OCc3ccccc3-c3c(n(C)c4ccccc34)C(=O)N([C@@H](C)CO)C[C@H]2C)cc1,11.7,14.9,-3.3,8.2,-1.8,x,x,x,
COCCNC(=O)c1c(N)n(CCC(C)C)c2nc3ccccc3nc12,-19.0,x,x,x,x,11.5,x,x,
O=C(Cc1ccccc1)N1CC2(C1)[C@@H](c1ccccc1)[C@H](CO)N2Cc1cccc(F)c1,-16.1,x,x,x,-5.2,x,x,x,
Oc1c(Br)cc(Br)cc1Br,6.5,-0.4,x,x,-21.4*,-9.3,4.63,-1.74,
Cc1c(C(=O)Nc2ccccc2)c2cc(O)ccc2n1Cc1ccccc1,-12.6,-9.8,0.0,4.7,-19.8*,3.9,-0.491,u,
Cc1ccccc1-c1ccc([C@H]2[C@@H](CO)N3CCCCN(C(=O)Cc4ccccn4)C[C@@H]23)cc1,-0.3,-8.0,0.2,-5.6,-2.8,0.4,x,x,
O=C1CNC[C@H]2[C@H](c3ccc(Br)cc3)[C@@H](CO)N12,5.1,11.6,0.2,-2.7,2.0,x,x,x,
COc1cc2c(ccc3c4cc(OC)c(OC)cc4c[n+](C)c23)cc1O,x,97.5*,-0.1,-3.1,-9.8,x,x,x,RAD52 DNA ctr=20.9µM*
CC(C)Cc1nc(N2CCNCC2)c(C#N)c2c1CCC2,-27.3,-55.2,0.0,x,-20.7*,-5.6,-16.5,x,
CC(C)CCn1c(N)c(C(=O)NCc2cccs2)c2nc3ccccc3nc21,-38.8,-34.0,x,-0.1,-21.9*,-3.7,-3.42,u,
